The target in one assay is T1, Caspase-7 wt (Homo sapiens, UniProt P55210).
T1 sequence (P55210 24-198 limits assumed): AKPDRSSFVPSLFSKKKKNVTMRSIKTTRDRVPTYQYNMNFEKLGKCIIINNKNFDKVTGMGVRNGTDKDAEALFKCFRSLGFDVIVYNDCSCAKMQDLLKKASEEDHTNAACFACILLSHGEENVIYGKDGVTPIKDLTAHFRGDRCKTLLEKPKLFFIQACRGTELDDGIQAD
T1 sequence (P55210 207-303 limits assumed): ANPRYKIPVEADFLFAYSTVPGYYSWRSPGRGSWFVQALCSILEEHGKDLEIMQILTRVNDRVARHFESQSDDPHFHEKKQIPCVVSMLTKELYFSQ
Put plainly: Fluorometric steady-state kinetics assay. Type of assay: biochemical. The settings on record: C7 pre-saturated with DICA (DICA-C7). The method in brief:
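Fluorometric steady-state kinetic assays on wild-type C7 and wild-type C3. Both IC50 and Ki were derived. Ki came from fitting a non-competitive inhibitor equation. Values are reported with confidence intervals at the 95% level.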

A further assay deals with T2, C7 wt (Homo sapiens, UniProt P55210).
T2 sequence (P55210 24-198 limits assumed): T1 sequence (P55210 24-198 limits assumed)
T2 sequence (P55210 207-303 limits assumed): T1 sequence (P55210 207-303 limits assumed)
Put plainly: Fluorometric stopped-flow pre-steady state kinetics assay. Type of assay: biochemical. As to conditions: with increasing concentrations of inhibitor. In short, it runs like this:
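Fluorescence stopped-flow on wild-type caspase-7. Progress curves were recorded with test compound at 6 to 500 uM or with DMSO alone, and a covalent allosteric inhibitor served as the assay-development control. Each curve was fitted individually to a pre-steady-state burst equation plus linear steady-state rate to give burst amplitude and k_burst. SE comes from a 95% confidence interval.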

The target of the next assay is T3, C7 (Homo sapiens, UniProt P55210).
T3 sequence (P55210 24-198 limits assumed): T1 sequence (P55210 24-198 limits assumed)
T3 sequence (P55210 207-303 limits assumed): T1 sequence (P55210 207-303 limits assumed)
In words: Differential scanning fluorimetry. The assay is classed as binding. As to conditions: DICA-saturated C7 plus Ac-DEVD-CMK. A general note: Differential scanning fluorimetry follows unfolding on heating by fluorescence.

As to `O=C(COc1ccc(Cl)cc1Cl)NCCS` [DICA, 2-(2,4-Dichlorophenoxy)-N-(2-mercaptoethyl)-acetamide, reference compound], the “turnover of Ac-DEVD-AFC substrate” value at Caspase-7 wt was “no turnover”. For the same compound, at C7 wt, the burst amplitude result is “decrease” and the “burst phase rate constant (kburst)” value was “no change”. In addition, at C7, the “formation of physical enzyme-substrate-inhibitor (ESI) complex” value is “able to physically bind substrate and DICA simultaneously”.

These data come from paper PMC11596327 (Chemistry (Weinheim an der Bergstrasse, Germany), 2023).
